Consider 20 compounds from ChEMBL document CHEMBL4837232, “Synthesis, in vitro antiprotozoal activity, molecular docking and molecular dynamics studies of some new monocationic guanidinobenzimidazoles” (Eur J Med Chem, 2021).

In one data set the test system is Plasmodium falciparum. The data set is described as follows: Antiplasmodial activity against bloodstream form of Plasmodium falciparum NF54 […] assessed as reduction in [3H]-hypoxanthine incorporation pretreated for 48 hrs followed by [3H]-hypoxanthine addition measured after 24 hrs by liquid scintillation counting method. It counts as functional, organism-based.

Data set [1] has as its system Trypanosoma brucei rhodesiense. The data set is described as follows: Antitrypanosomal activity against bloodstream form of Trypanosoma brucei rhodesiense STIB900 incubated for 70 hrs by resazurin dye-based fluorometric analysis. Particulars: STIB900, 70 h. In kind it is functional, organism-based.
The next data set has as its system Trypanosoma cruzi. In words: Antitrypanosomal activity against Trypanosoma cruzi Tulahuen C4 strain amastigotes infected in rat L6 cells measured after 96 hrs by inverted microscopy analysis. In kind it is functional, organism-based. Particulars: Tulahuen C4, L6, 96 h.
The subject of the next data set is Leishmania donovani. In words: Antileishmanial activity against Leishmania donovani MHOM/ET/67/L82 amastigotes measured after 70 hrs by resazurin dye based fluorometric analysis. It counts as functional, organism-based. Particulars: MHOM/ET/67/L82, 70 h.
In another data set the test system is L6. In words: Cytotoxicity against rat L6 cells assessed as reduction in cell viability incubated for 70 hrs by resazurin dye based fluorescence assay. Particulars: L6, 70 h. The method in brief:
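Uses cultured L-6 rat skeletal myoblasts with an Alamar Blue viability read-out, run per an earlier protocol. The IC50 is the mean of at least two independent experiments, with individual values within a factor of two.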
In general terms: The colour change of resazurin is a common sign of viable cells or microbes.

Data set [2] in a line: Selectivity index, ratio of IC50 for cytotoxicity against rat L6 cells to IC50 for antiplasmodial activity against bloodstream form of Plasmodium falciparum NF54. It counts as toxicity, cell-based. The settings on record: read-out: Ratio IC50. The method in brief:
(§1)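 Each index is the L6-cell IC50 divided by the IC50 for the given parasite. Each IC50 is the mean of at least two independent experiments, agreeing within a factor of two.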

A short description of data set [3]: Selectivity index, ratio of IC50 for cytotoxicity against rat L6 cells to IC50 for antitrypanosomal activity against bloodstream form of Trypanosoma brucei rhodesiense STIB900. In kind it is toxicity, cell-based. Particulars: read-out: Ratio IC50. The method in brief:
as §1

A short description of data set [4]: Selectivity index, ratio of IC50 for cytotoxicity against rat L6 cells to IC50 for antitrypanosomal activity against Trypanosoma cruzi Tulahuen C4 strain amastigotes infected in rat L6 cell. It counts as toxicity, cell-based. The settings on record: read-out: Ratio IC50. The method in brief:
as §1

A short description of data set [5]: Selectivity index, ratio of IC50 for cytotoxicity against rat L6 cells to IC50 for antileishmanial activity against Leishmania donovani MHOM/ET/67/L82 amastigotes. It counts as toxicity, cell-based. The settings on record: read-out: Ratio IC50. The procedure, abridged:
as §1

The structures appear in SMILES notation. Converted amounts (≈) assume the structure as drawn.

With `N=C(N)Nc1ccc2[nH]c(-c3cc(-c4ccc(Cl)cc4)on3)nc2c1`, the half-inhibitory concentration (IC50) (usually the concentration at which inhibition is half-maximal) in the data set with Plasmodium falciparum worked out at 1.14 µg/mL (≈ 3.23 µM); in data set [1], 5.62 µg/mL (≈ 15.9 µM); with Trypanosoma cruzi it was 21.7 µg/mL (≈ 61.5 µM); in the data set with Leishmania donovani it was 7.7 µg/mL (≈ 21.8 µM); in the data set with L6 it was 46.8 µg/mL (≈ 133 µM).

`N=C(N)Nc1ccc2[nH]c(-c3ccc(Oc4ccccc4)cc3)nc2c1`: the IC50 with Plasmodium falciparum is 1.87 µg/mL (≈ 5.45 µM); in data set [1], 16.1 µg/mL (≈ 46.9 µM); in the data set with Trypanosoma cruzi, 49.5 µg/mL (≈ 144 µM); with Leishmania donovani, more than 100 µg/mL; with L6 it was 51.6 µg/mL (≈ 150 µM).

As for `N=C(N)Nc1ccc2[nH]c(-c3ccc(OCc4ccccc4)cc3)nc2c1`, the half-maximal inhibitory concentration (IC50) with Plasmodium falciparum is 0.226 µg/mL (≈ 0.632 µM); in data set [1] it was 13.6 µg/mL (≈ 38.1 µM); in the data set with Trypanosoma cruzi, 38 µg/mL (≈ 106 µM); in the data set on Leishmania donovani it was more than 100 µg/mL; with L6, 43.2 µg/mL (≈ 121 µM).

As for `COc1ccc(Oc2ccc(-c3nc4cc(NC(=N)N)ccc4[nH]3)cc2)cc1OC`, the IC50 in the data set on Plasmodium falciparum is 0.052 µg/mL (≈ 0.129 µM); in data set [1], 12.5 µg/mL (≈ 31 µM); in the data set on Trypanosoma cruzi, 58.6 µg/mL (≈ 145 µM); with Leishmania donovani it was 58 µg/mL (≈ 144 µM); in the data set with L6, more than 100 µg/mL. For the same compound, the selectivity ratio is more than 1920 in [2], more than 8 in [3], more than 2 in data set [4] and more than 2 in data set [5].

For `COc1ccc(-c2nc3cc(NC(=N)N)ccc3[nH]2)cc1OC`, the 50% inhibitory concentration (IC50) is 0.153 µg/mL (≈ 0.491 µM) with Plasmodium falciparum; 23.8 µg/mL (≈ 76.4 µM) in data set [1]; more than 100 µg/mL with Trypanosoma cruzi; 97.8 µg/mL (≈ 314 µM) in the data set with Leishmania donovani; 78 µg/mL (≈ 251 µM) with L6.

With `N=C(N)Nc1ccc2[nH]c(-c3ccc(C(=O)O)cc3)nc2c1`, the 50% inhibitory concentration (IC50) was 37.2 µg/mL (≈ 126 µM) in the data set on Plasmodium falciparum; 72.1 µg/mL (≈ 244 µM) in data set [1]; 59.1 µg/mL (≈ 200 µM) in the data set with Trypanosoma cruzi; more than 100 µg/mL in the data set with Leishmania donovani; more than 100 µg/mL in the data set with L6.

Turning to `N=C(N)Nc1ccc2[nH]c(-c3ccccc3)nc2c1`, the concentration for half-maximal inhibition (IC50) was 4.07 µg/mL (≈ 16.2 µM) with Plasmodium falciparum; 11.6 µg/mL (≈ 46.2 µM) in [1]; 61.2 µg/mL (≈ 244 µM) in the data set on Trypanosoma cruzi; more than 100 µg/mL in the data set with Leishmania donovani; more than 100 µg/mL in the data set on L6.

For `Cc1ncsc1-c1nc2cc(NC(=N)N)ccc2[nH]1`, the IC50 in the data set on Plasmodium falciparum worked out at 3.03 µg/mL (≈ 11.1 µM); in [1], 17.3 µg/mL (≈ 63.5 µM); in the data set on Trypanosoma cruzi, 64 µg/mL (≈ 235 µM); in the data set with Leishmania donovani, 46.8 µg/mL (≈ 172 µM); in the data set on L6 it was 93 µg/mL (≈ 341 µM).

`N=C(N)Nc1ccc2[nH]c(-c3ccc4c(c3)Cc3ccccc3-4)nc2c1`: the IC50 with Plasmodium falciparum is 0.168 µg/mL (≈ 0.495 µM); in [1] it was 6.03 µg/mL (≈ 17.8 µM); in the data set on Trypanosoma cruzi it was 34.3 µg/mL (≈ 101 µM); with Leishmania donovani, 40.3 µg/mL (≈ 119 µM); in the data set on L6, 43.6 µg/mL (≈ 128 µM).

As for `N=C(N)Nc1ccc2[nH]c(-c3ccc(-c4ccccc4)cc3)nc2c1`, the IC50 was 0.018 µg/mL (≈ 0.055 µM) in the data set with Plasmodium falciparum; 21.5 µg/mL (≈ 65.7 µM) in data set [1]; 54.3 µg/mL (≈ 166 µM) with Trypanosoma cruzi; 52.5 µg/mL (≈ 161 µM) with Leishmania donovani; 46.2 µg/mL (≈ 141 µM) with L6. For the same compound, the selectivity ratio in data set [2] worked out at 2360; in data set [3], 2; in [4], 0.8; in data set [5], 0.8.

`Cc1ccc(-c2nc3cc(NC(=N)N)ccc3[nH]2)c(C)c1`: the IC50 in the data set with Plasmodium falciparum is 6.26 µg/mL (≈ 22.4 µM); in data set [1] it was 40.8 µg/mL (≈ 146 µM); in the data set on Trypanosoma cruzi it was more than 100 µg/mL; with Leishmania donovani, more than 100 µg/mL; in the data set with L6, 97.8 µg/mL (≈ 350 µM).

Regarding `N=C(N)Nc1ccc2[nH]c(-c3ccc(-c4ccccc4)s3)nc2c1`, the half-maximal inhibitory concentration (IC50) in the data set with Plasmodium falciparum amounted to 0.279 µg/mL (≈ 0.837 µM); in [1] it was 16 µg/mL (≈ 48 µM); in the data set with Trypanosoma cruzi, 36.5 µg/mL (≈ 109 µM); in the data set on Leishmania donovani, 44 µg/mL (≈ 132 µM); in the data set with L6 it was 48.4 µg/mL (≈ 145 µM).

On to `N=C(N)Nc1ccc2[nH]c(-c3ccc4c(c3)OCCO4)nc2c1`, for which the IC50 worked out at 0.82 µg/mL (≈ 2.65 µM) in the data set with Plasmodium falciparum; 10.1 µg/mL (≈ 32.7 µM) in data set [1]; 75.1 µg/mL (≈ 243 µM) with Trypanosoma cruzi; 56.2 µg/mL (≈ 182 µM) in the data set with Leishmania donovani; 73.5 µg/mL (≈ 238 µM) in the data set on L6.

On to `N=C(N)Nc1ccc2[nH]c(-c3cccc4ccccc34)nc2c1`, for which the half-maximal inhibitory concentration (IC50) with Plasmodium falciparum is 1.41 µg/mL (≈ 4.68 µM); in data set [1] it was 11.8 µg/mL (≈ 39.2 µM); in the data set with Trypanosoma cruzi it was 63.6 µg/mL (≈ 211 µM); with Leishmania donovani, more than 100 µg/mL; in the data set with L6 it was 48.9 µg/mL (≈ 162 µM).

Turning to `N=C(N)Nc1ccc2[nH]c(-c3ccc(Cl)cc3)nc2c1`, the IC50 turned out to be 1.89 µg/mL (≈ 6.61 µM) in the data set with Plasmodium falciparum; 29.5 µg/mL (≈ 103 µM) in data set [1]; 90.5 µg/mL (≈ 317 µM) in the data set with Trypanosoma cruzi; 64.5 µg/mL (≈ 226 µM) in the data set on Leishmania donovani; 71.1 µg/mL (≈ 249 µM) in the data set on L6.

Take `N=C(N)Nc1ccc2[nH]c(-c3ccc(F)c(F)c3)nc2c1`: the IC50 was 2.67 µg/mL (≈ 9.29 µM) with Plasmodium falciparum; 6.04 µg/mL (≈ 21 µM) in data set [1]; 67 µg/mL (≈ 233 µM) with Trypanosoma cruzi; more than 100 µg/mL with Leishmania donovani; more than 100 µg/mL in the data set on L6.

Take `N=C(N)Nc1ccc2[nH]c(-c3cccc4cnccc34)nc2c1`: the IC50 with Plasmodium falciparum is 2.72 µg/mL (≈ 9 µM); in data set [1], 3.8 µg/mL (≈ 12.6 µM); with Trypanosoma cruzi it was 8.57 µg/mL (≈ 28.3 µM); in the data set on Leishmania donovani, 46.3 µg/mL (≈ 153 µM); in the data set on L6, 44.6 µg/mL (≈ 148 µM).

With `N=C(N)Nc1ccc2[nH]c(-c3csc4ccccc34)nc2c1`, the IC50 in the data set on Plasmodium falciparum stood at 0.57 µg/mL (≈ 1.85 µM); in [1], 12.1 µg/mL (≈ 39.4 µM); in the data set on Trypanosoma cruzi, 53.1 µg/mL (≈ 173 µM); in the data set on Leishmania donovani it was 58.6 µg/mL (≈ 191 µM); in the data set on L6 it was 40 µg/mL (≈ 130 µM).

In the case of `N=C(N)Nc1ccc2[nH]c(-c3ccc(-c4cccs4)s3)nc2c1`, the concentration for half-maximal inhibition (IC50) with Plasmodium falciparum came to 0.19 µg/mL (≈ 0.56 µM); in data set [1], 11.8 µg/mL (≈ 34.8 µM); in the data set on Trypanosoma cruzi it was 46.1 µg/mL (≈ 136 µM); in the data set with Leishmania donovani, 37.7 µg/mL (≈ 111 µM); in the data set on L6, 49.9 µg/mL (≈ 147 µM).

Take `N#Cc1ccc(-c2nc3cc(NC(=N)N)ccc3[nH]2)cc1`: the IC50 with Plasmodium falciparum was 1.17 µg/mL (≈ 4.23 µM); in data set [1], 18.2 µg/mL (≈ 65.9 µM); in the data set with Trypanosoma cruzi, 89.5 µg/mL (≈ 324 µM); in the data set on Leishmania donovani, more than 100 µg/mL; in the data set with L6, more than 100 µg/mL.
